Here are results for one molecule from publication PMC5248944 (International Journal of Nanomedicine, 2017).

The format of data set [1] is physicochemical. The conditions noted are these: 35°C, 5-FU 1.25 mg/mL in donor phase; control slope = Km. An outline of the steps:
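Dynamic dialysis was run at 35°C across porous cellulose (12.5 kDa cutoff). The donor held 5 mL of lyophilised-then-regenerated nanoparticles, plain drug solution, or drug with 0.25 mg/mL chitosan HCl; the receiver held 100 mL demineralised water under sink conditions. The receiver was sampled at intervals for HPLC (RP-18, 0.05 M KH2PO4/0.1% triethylamine, UV 266 nm). Ff came from the ln[(Cd/Cd0)×100]-vs-time slope; ≥3 repeats.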

Data set [2] is described as follows: Dynamic dialysis at 4°C: drug–polymer interactions in TSOH, sol state. Type of data set: physicochemical. The conditions noted are these: 5-FU 1.25 mg/mL, printed value is slope ×10^3. An outline of the steps: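 Sol-state formulations were tested by dynamic dialysis at 4°C. The donor held 5 mL of formulation; the receiver held 100 mL of 0.08 M HCl with β-glycerophosphate. Receiver drug was measured at intervals. Each day's run order was control, two formulations, then control again on the same membrane, with a fresh membrane daily. Bound fraction was taken as 1−Ff from the log-linear slope.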

As to `O=c1[nH]cc(F)c(=O)[nH]1` [Control, 5-fluorouracil], in data set [1], the “slope of straight line ± standard deviation, ln[(Cd/Cd0)×100] vs t” value stood at 0.841±0.029 hours. In addition, the “Modulus of straight-line slope (×10^3) ± SD (n=8)” value in data set [2] is 5.06±0.75 1/minutes.
